From ChEMBL document CHEMBL1140866, “New pyrazoline bearing 4(3H)-quinazolinone inhibitors of monoamine oxidase: synthesis, biological evaluation, and structural determinants of MAO-A and MAO-B selectivity” (Bioorg Med Chem, 2009) come the findings set out here.

Data set [1] relates to Mus musculus. The data set is described as follows: Anxiolytic activity in albino mouse assessed as time spent on closed arm at 100 mg/kg, ip by plus-maze test. Type of data set: functional. Set-up: unit not given here. The following applies: route intraperitoneal. The method in brief:
(§1)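 Mice given compounds i.p. at 100 mg/kg in DMSO/water (1:4), about 0.1 mL, 1 h before testing; controls got 0.1 mL vehicle; n = 7–8. Housed eight per cage, 20 ± 2 °C, 12 h light/dark. Each animal did the plus-maze first, then forced swim.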

Data set [2] deals with T1, Amine oxidase [flavin-containing] B (Rattus norvegicus, UniProt P19643).
T1 sequence (P19643 whole entry): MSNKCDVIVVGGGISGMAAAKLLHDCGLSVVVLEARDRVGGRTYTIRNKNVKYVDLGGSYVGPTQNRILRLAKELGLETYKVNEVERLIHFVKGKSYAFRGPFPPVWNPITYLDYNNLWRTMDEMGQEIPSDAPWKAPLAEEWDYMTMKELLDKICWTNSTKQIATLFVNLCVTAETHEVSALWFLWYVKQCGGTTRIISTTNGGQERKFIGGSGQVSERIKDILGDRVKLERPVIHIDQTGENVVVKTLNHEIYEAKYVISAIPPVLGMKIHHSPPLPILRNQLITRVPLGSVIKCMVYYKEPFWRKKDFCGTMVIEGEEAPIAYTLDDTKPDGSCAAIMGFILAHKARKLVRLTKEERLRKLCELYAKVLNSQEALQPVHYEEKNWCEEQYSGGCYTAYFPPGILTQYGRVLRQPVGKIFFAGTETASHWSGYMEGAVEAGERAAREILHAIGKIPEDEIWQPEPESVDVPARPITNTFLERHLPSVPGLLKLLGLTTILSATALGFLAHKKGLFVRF
The data set is described as follows: Inhibition of MAO-B in rat liver homogenate after 60 mins by Lineweaver-Burke plot. Type of data set: tissue-based. The following applies: for Activity: rat, 1 h, TDE = time-dependent effect.

Data set [3] relates to Mus musculus. The data set is described as follows: Anxiolytic activity in albino mouse assessed as total number of entries into arms at 100 mg/kg, ip by plus-maze test. The format is functional. The following applies: route intraperitoneal. In outline:
as §1

Data set [4] concerns the target T2, Amine oxidase [flavin-containing] A (Rattus norvegicus, UniProt P21396).
T2 sequence (P21396 whole entry): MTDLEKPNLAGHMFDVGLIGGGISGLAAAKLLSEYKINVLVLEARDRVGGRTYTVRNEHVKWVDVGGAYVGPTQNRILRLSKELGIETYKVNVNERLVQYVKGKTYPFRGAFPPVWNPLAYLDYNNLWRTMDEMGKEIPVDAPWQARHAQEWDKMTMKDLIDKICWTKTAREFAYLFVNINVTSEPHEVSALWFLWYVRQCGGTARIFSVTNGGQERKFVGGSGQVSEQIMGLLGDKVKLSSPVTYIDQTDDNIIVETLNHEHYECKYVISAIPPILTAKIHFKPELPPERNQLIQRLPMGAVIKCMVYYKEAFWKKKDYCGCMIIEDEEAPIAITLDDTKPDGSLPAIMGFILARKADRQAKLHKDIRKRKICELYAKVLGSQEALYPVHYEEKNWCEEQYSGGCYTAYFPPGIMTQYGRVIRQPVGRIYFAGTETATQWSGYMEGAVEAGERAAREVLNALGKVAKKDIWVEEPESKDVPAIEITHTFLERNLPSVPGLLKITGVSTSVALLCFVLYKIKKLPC
In words: Inhibition of MAO-A in rat liver homogenate after 60 mins by residual activity plot. The format is tissue-based.

In data set [5] the test system is Mus musculus. In words: Antidepressant activity in albino mouse assessed as immobility time at 100 mg/kg, ip by forced swim test. Type of data set: functional. To be noted: route intraperitoneal. The method in brief:
as §1

Data set [6] concerns the target T2, Amine oxidase [flavin-containing] A. The data set is described as follows: Inhibition of MAO-A in rat liver homogenate after 60 mins by Lineweaver-Burke plot. Type of data set: tissue-based. The following applies: for Activity: rat, 1 h, TDE = time-dependent effect.
Data set [7] addresses T1, Amine oxidase [flavin-containing] B. The data set is described as follows: Inhibition of MAO-B in rat liver homogenate after 60 mins by residual activity plot. The format is tissue-based.
In data set [8] the test system is Mus musculus. In words: Anxiolytic activity in albino mouse assessed as total number of entries into arms at 5 mg/kg, ip by plus-maze test. The format is functional. To be noted: route intraperitoneal.
In data set [9] the test system is Mus musculus. The data set is described as follows: Antidepressant activity in albino mouse assessed as immobility time at 5 mg/kg, ip by forced swim test. The format is functional. The following applies: route intraperitoneal.
For data set [10], the system named is Mus musculus. In words: Anxiolytic activity in albino mouse assessed as time spent on closed arm at 5 mg/kg, ip by plus-maze test. The following applies: route intraperitoneal. Type of data set: functional.

Regarding `COc1ccc(C2=NN(c3nc4ccccc4c(=O)n3C)C(c3ccco3)C2)cc1` (centres undefined), the Activity in the data set on Mus musculus [1] is 226; in data set [2] it was “tde”; in the data set with Mus musculus [5] it was 69%; in data set [6] it was “tde”. Further, the figures for the Ki in data set [2] and in [6] were 1.48 µM and 6.8 µM, respectively. Also, the arm entries in the data set on Mus musculus [3] was determined as 5.57 entries. Also, the IC50 (usually the midpoint of a concentration-inhibition curve) came out at 418 µM in [4] and 2.03 µM in data set [7].

For `COc1ccc(C2CC(c3ccccc3)=NN2c2nc3ccccc3c(=O)n2C)cc1` (centres undefined), the Activity in the data set on Mus musculus [1] was 162.43; in data set [2], “tde”; with Mus musculus [5], 58%; in [6] it was “tde”. Besides, the Ki (usually the equilibrium dissociation constant of an inhibitor or competing ligand from its target) was 9.9 µM in data set [2] and 1.03 µM in data set [6]. Also, the arm entries in the data set with Mus musculus [3] came to 5.37 entries. Also, the IC50 in data set [4] amounted to 4.51 µM; in [7] it was 400 µM.

For `Cc1ccc(C2=NN(c3nc4ccccc4c(=O)n3C)C(c3ccco3)C2)cc1` (centres undefined), the Activity with Mus musculus [1] was 208.57; in data set [2], “tde”; in the data set with Mus musculus [5] it was 64%; in data set [6], “tde”. The inhibitory constant (Ki) worked out at 88.6 µM in [2] and 140 µM in data set [6]. For the same compound, the arm entries with Mus musculus [3] came to 9 entries. Besides, the 50% inhibitory concentration (IC50) was determined as 410 µM in [4] and 77.1 µM in data set [7].

Turning to `Cn1c(N2N=C(c3ccccc3)CC2c2ccc(Cl)cc2)nc2ccccc2c1=O` (centres undefined), the Activity in the data set on Mus musculus [1] is recorded as 154.75; in data set [2] it was “tde”; with Mus musculus [5] it was 42.37%; in data set [6] it was “tde”. Moreover, the Ki in [2] came out at 18.4 µM; in [6], 2.7 µM. Also, the arm entries with Mus musculus [3] was determined as 4.12 entries. For the same compound, the values for the IC50 in data set [4] and in data set [7] were 3.7 µM and 416 µM, respectively.

Take `Cn1c(N2N=C(c3ccccc3)CC2c2cccc(Cl)c2)nc2ccccc2c1=O` (centres undefined): the Activity with Mus musculus [1] was 218.25; in data set [2], “tde”; with Mus musculus [5], 26.25%; in data set [6] it was “tde”. Moreover, the figures for the inhibition constant (Ki) in data set [2] and in data set [6] were 5.8 µM and 0.9 µM, respectively. For the same compound, the arm entries with Mus musculus [3] is 3.75 entries. Besides, the values for the half-inhibitory concentration (IC50) in data set [4] and in data set [7] were 1.02 µM and 400 µM, respectively.

`Cc1ccc(C2CC(c3ccccc3)=NN2c2nc3ccccc3c(=O)n2C)cc1` (centres undefined): the Activity with Mus musculus [1] is reported as 178.25; in data set [2] it was “tde”; with Mus musculus [5], 43.25%; in [6] it was “tde”. For the same compound, the Ki in data set [2] was 7.9 µM; in [6], 2.56 µM. For the same compound, in the data set with Mus musculus [3], the arm entries was 3.87 entries. Moreover, the IC50 in data set [4] was 4.51 µM; in data set [7], 484 µM.

As to `Cn1c(N2N=C(c3ccc(Cl)cc3)CC2c2ccco2)nc2ccccc2c1=O` (centres undefined), the Activity in the data set with Mus musculus [1] was 204; in data set [2], “tde”; in the data set on Mus musculus [5] it was 74%; in data set [6], “tde”. For the same compound, the Ki in data set [2] stood at 9.25 µM; in [6], 28.7 µM. Further, the arm entries in the data set on Mus musculus [3] is 4.86 entries. Besides, the IC50 in data set [4] amounted to 450 µM; in data set [7] it was 7.22 µM.

In the case of `Cn1c(N2N=C(c3ccccc3)CC2c2ccccc2)nc2ccccc2c1=O` (centres undefined), the Activity with Mus musculus [1] is 222.27; in data set [2], “tde”; in the data set on Mus musculus [5], 27%; in data set [6], “tde”. For the same compound, the Ki came out at 25.2 µM in [2] and 9.9 µM in [6]. In the data set with Mus musculus [3], the arm entries worked out at 4.37 entries. The IC50 in data set [4] is 9.46 µM; in [7], 410 µM.

For `Cn1c(N2N=C(c3ccccc3)CC2c2ccc(Br)cc2)nc2ccccc2c1=O` (centres undefined), the Activity in the data set with Mus musculus [1] was 230; in [2] it was “tde”; with Mus musculus [5], 65.12%; in [6] it was “tde”. In addition, the figures for the Ki in [2] and in data set [6] were 10.6 µM and 1.17 µM, respectively. Moreover, in the data set on Mus musculus [3], the arm entries worked out at 3.25 entries. Also, the half-inhibitory concentration (IC50) in [4] is 1.68 µM; in data set [7] it was 485 µM.

Turning to `COc1ccc(C2=NN(c3nc4ccccc4c(=O)n3C)C(c3cccs3)C2)cc1` (centres undefined), the Activity in the data set with Mus musculus [1] is listed as 248.5; in data set [2] it was “tde”; in the data set on Mus musculus [5] it was 61.13%; in data set [6] it was “tde”. Also, the Ki in data set [2] was determined as 16.3 µM; in data set [6], 25.3 µM. Besides, in the data set with Mus musculus [3], the arm entries came out at 5.13 entries. Also, the values for the IC50 in data set [4] and in data set [7] were 440 µM and 15.2 µM, respectively.

With `O=C(NCCN1CCOCC1)c1ccc(Cl)cc1` [MOCLOBEMIDE], the arm entries in the data set with Mus musculus [8] amounted to 6.15 entries. For the same compound, the Activity in the data set on Mus musculus [9] is listed as 54.3%; in the data set on Mus musculus [10] it was 250.72%. In addition, in data set [2], the affinity corresponds to a Ki of 10.2 µM.
